From PubChem BioAssay AID686992 (Broad Institute, 2013) come the findings set out here.

Values joined by “and” are separate entries in the source; they are usually repeats but may differ in a detail not shown here. Equal entries are not always repeated. Screen size: about 260,000 compounds; about 960 (0.37%) were called active.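 Rule for the calls: active = mean E-selectin-positive cell signal at least 10% of the positive control, reached in at least 60% of replicates, without over 20% cell loss; inconclusive = no rule given, readout overlaps actives, possibly toxicity-flagged; inactive = the rest, including those meeting only one limit.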 The entries come from a sample that favours actives as a whole.

In the test the target is E-selectin (Homo sapiens) (UniProt P16581). The test can be described thus: inducers of endothelial E-selectin expression – imaging, HUVEC, immunofluorescence imaging, single point, primary screen (AID 686992).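 Note: signal is the percent of cells scored E-selectin positive by PE staining.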 As to conditions: at 7.58 µM, stronger effect = higher value, normalized: neutral wells 0, TNF-alpha wells 100. In short, it runs like this: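 System: HUVEC / Compound: single concentration / Signal: immunofluorescence imaging / Read-out: percent E-selectin-positive cells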
Chain of E-selectin (Homo sapiens) (P16581 whole entry, looked up): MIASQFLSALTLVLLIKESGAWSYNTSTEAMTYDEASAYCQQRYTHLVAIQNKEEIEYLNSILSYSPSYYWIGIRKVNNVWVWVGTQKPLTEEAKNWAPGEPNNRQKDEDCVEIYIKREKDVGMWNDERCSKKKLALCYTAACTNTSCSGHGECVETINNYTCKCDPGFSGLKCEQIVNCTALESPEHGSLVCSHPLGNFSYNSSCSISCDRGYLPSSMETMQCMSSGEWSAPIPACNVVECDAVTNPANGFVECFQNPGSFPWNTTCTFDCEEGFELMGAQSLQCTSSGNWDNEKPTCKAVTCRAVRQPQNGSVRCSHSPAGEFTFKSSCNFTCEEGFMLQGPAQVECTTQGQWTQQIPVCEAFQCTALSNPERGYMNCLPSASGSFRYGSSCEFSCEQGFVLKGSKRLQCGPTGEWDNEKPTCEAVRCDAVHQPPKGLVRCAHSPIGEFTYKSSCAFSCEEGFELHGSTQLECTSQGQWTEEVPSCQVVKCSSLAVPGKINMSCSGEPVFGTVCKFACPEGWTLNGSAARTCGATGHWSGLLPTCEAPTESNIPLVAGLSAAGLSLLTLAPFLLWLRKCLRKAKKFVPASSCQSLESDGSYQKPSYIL
On to `O=C(c1cccnc1)N1C[C@@H]2[C@H](c3ccccc31)[C@@H](CO)N2C(=O)Nc1ccc(F)cc1`, for which the activation was 0.778% (inactive).

As for `COc1ccc(Sc2ccc(NC(=O)c3cccc(Cl)c3)cc2C#N)cc1`, the activation is 2.08% (inactive). Consider `COc1ccc(CN(C)C[C@H]2Oc3c(NC(=O)c4cnccn4)cccc3C(=O)N([C@H](C)CO)C[C@@H]2C)cc1`, for which the activation was 39% (active). As to `COC(=O)C[C@@H]1CC[C@H]2[C@H](COc3ccc(NC(=O)c4ccccc4F)cc3C(=O)N2C)O1`, the activation was 0.0145% (inactive). Take `COc1ccc(NC(=O)C(c2ccncc2)n2c(=O)c(-c3cc4ccccc4[nH]3)nc3ccccc32)cc1` (stereo not given): the activation was 0.124% (inactive). Turning to `CO[C@@H]1CN(C)C(=O)c2cc(NS(=O)(=O)c3ccc(C)cc3)ccc2OC[C@H](C)N(Cc2nccs2)C[C@@H]1C`, the activation is -0.0505% (inactive). Consider `CCN(CC)c1ccc(NC(=O)CN2CCN(c3ccccn3)CC2)cc1`, for which the activation was 0.001% (inactive). For the molecule `COc1ccc(C(=O)Nc2ccccc2C(=O)N2CCN(c3ccccc3)CC2)cc1`, the activation is 0.169% (inactive). In the case of `COCC(=O)N1[C@H](C(=O)N2CCN(C)CC2)[C@@H](CO)[C@@H]2Cn3c(ccc(C4=CCCC4)c3=O)[C@@H]21`, the activation is 0.129% (inactive). The same measure for `Cc1ccc(Nc2nnc(SC(C)C(=O)NC3CC3)s2)cc1` (stereo not given): -0.687% (inactive). As for `CCOC(=O)[C@]12CCC=C1N(Cc1ccco1)C(=O)[C@H](CC(=O)NCc1cccc(C(F)(F)F)c1)C2`, the figure is -0.145% (inactive); as for `CCCCSCCCNC(=O)C1CCC(CNS(=O)(=O)c2ccc(NC(C)=O)cc2)CC1` (stereo not given), 58.2% (active).

As to `C[C@H]1CN([C@@H](C)CO)C(=O)Cc2cc(NC(=O)CCC(F)(F)F)ccc2O[C@H]1CN(C)C(=O)NC1CCCCC1`, the activation is 0.0445% (inactive). As to `COc1ccc(C2/C=C\CN(CC(C)C)CC(=O)N2Cc2ccc(F)cc2)cc1` (stereo not given), the activation is -0.215% (inactive). As for `C[C@H]1CN([C@@H](C)CO)C(=O)Cc2cc(NC(=O)Nc3ccc(F)cc3)ccc2O[C@H]1CN(C)C(=O)Nc1ccc(C(F)(F)F)cc1`, the figure is 29.7% (active). As for `CCNC(=O)CC1C(=O)N(c2ccc(OC)cc2)C(=O)N1CCOC` (stereo not given), the activation is 35.7% (active). The same measure for `Cc1cccc(NC(=O)CSc2nc3[nH]ncc3c(=O)[nH]2)c1`: -0.483% (inactive).

As for `CS(=O)(=O)N1[C@H](CO)[C@H](c2ccccc2)C12CN(C(=O)C1CC1)C2`, the activation is 0.098% (inactive).

Regarding `Cc1ccc(C(=O)N2CCCc3ccccc32)c(Cl)c1`, the activation is -0.261% (inactive).

As to `C[C@@H]1CN([C@@H](C)CO)C(=O)Cc2cc(NC(=O)Nc3ccc(C(F)(F)F)cc3)ccc2O[C@H]1CN(C)C(=O)Nc1ccc(F)cc1`, the activation is -0.224% (inactive). `CC1CC(=O)Nc2ccccc2N1S(=O)(=O)c1cccs1` (stereo not given): the activation was 28.3% (active). Consider `CCNS(=O)(=O)c1ccc(CCC(=O)N2CCN(c3cc(Cl)ccc3C)CC2)cc1`, for which the activation was -0.168% (inactive). The same measure for `Cc1cnc(CN(C)C(=O)CC2C(=O)NCCN2Cc2cccc(F)c2F)[nH]1` (stereo not given): -0.473% (inactive); for `CCC(C)CN1C(=O)CSCC1(C)C(=O)NCc1ccccc1` (stereo not given): 0.0415% (inactive). The same measure for `O=C(Nc1ccc(Br)cc1)c1cc(S(=O)(=O)Nc2ccccn2)ccc1Cl`: 0.225% (inactive); for `Cc1nc(CN(C)C(=O)CC2C(=O)NCCN2Cc2ccc(F)cc2)cs1` (stereo not given): -0.598% (inactive); for `COC(=O)C1=CN(c2c(C)cc(C)cc2C)C(N)=C(C#N)C1c1cccc(F)c1` (stereo not given): -0.0735% (inactive). For the molecule `COc1ccc(S(=O)(=O)NCCOc2ccccc2)cc1F`, the activation was -0.118% (inactive). The same measure for `Cc1noc(C)c1NC(=O)Nc1ccc2c(c1)CC(=O)N([C@@H](C)CO)C[C@@H](C)[C@@H](CN(C)Cc1ccc(Cl)c(Cl)c1)O2`: 449% (active).

`C[C@H]1CN([C@@H](C)CO)C(=O)Cc2cc(NC(=O)Cc3cn(C)c4ccccc34)ccc2O[C@@H]1CN(C)Cc1ccc(C(F)(F)F)cc1`: the activation was 12.9% (inactive).

Consider `C[C@H](CO)N1C[C@H](C)[C@@H](CN(C)C(=O)NC2CCCCC2)Oc2c(NC(=O)Nc3ccc(F)cc3)cccc2C1=O`, for which the activation is 42.3% (active). The same measure for `CC[C@@H](C)[C@H](NC(=O)CCc1c(C)c2cc3c4c(oc3c(C)c2oc1=O)CCCC4)C(=O)O`: -0.004% (inactive); for `Cc1ccc(C(=O)NCC(=O)NCc2cc(=O)n(C)c(=O)n2C)cc1`: 0.0495% (inactive). In the case of `Cc1noc(C)c1NC(=O)Nc1ccc2c(c1)C(=O)N([C@@H](C)CO)C[C@H](C)[C@H](CN(C)S(=O)(=O)c1ccc(Cl)cc1)O2`, the activation is -0.247% (inactive). For the molecule `N#C[C@@H]1[C@@H](c2ccc(-c3ccccc3F)cc2)[C@@H](CO)N1C(=O)c1ccccn1`, the activation is 0.692% (inactive). Turning to `Cc1c(CC(=O)NCC(=O)NCC(=O)O)c(=O)oc2cc3oc4c(c3cc12)CCCC4`, the activation is 44.8% (active). As for `CCCC(=O)Nc1ccc2c(c1)C(=O)N(C)[C@@H]1CC[C@H](CC(=O)Nc3cn(C)nc3C)O[C@H]1CO2`, the figure is -0.018% (inactive). Take `CC(=O)N1C[C@@H](CO)[C@@H](N(C)C(=O)C(C)(C)C)C[C@H]1c1ccccc1Br`: the activation is -0.326% (inactive). Regarding `C[C@@H]1CN([C@@H](C)CO)C(=O)c2cc(-c3cccc(F)c3)cnc2O[C@@H]1CN(C)Cc1ccccc1`, the activation was -0.282% (inactive).

In the case of `Cc1cc(N2CCN(C(=O)OC(C)(C)C)C[C@H]2C)ccc1N1CCN(Cc2ccccc2)[C@H](C)C1`, the activation is 0.115% (inactive).

Consider `O=C(COC(=O)CCc1c[nH]c2ccccc12)Nc1cccc(Cl)c1`, for which the activation is 5.9% (inactive).

Turning to `COc1ccc2c(c1)c(=Cc1ccc(N(C)C)cc1)c1cc(-c3ccccc3)[n+](C)n12`, the activation was 197% (active).

`C[C@H]1CN([C@@H](C)CO)C(=O)c2cc(Br)cnc2O[C@H]1CN(C)Cc1cccc(F)c1`: the activation was 87.1% (active). Consider `CCOC(=O)C(=Cc1ccccc1)C(=O)c1ccccc1`, for which the activation was -0.023% (inactive).

Regarding `C[C@H]1CN([C@@H](C)CO)C(=O)Cc2cc(NS(C)(=O)=O)ccc2O[C@@H]1CN(C)S(=O)(=O)c1cccs1`, the activation was -0.124% (inactive). The same measure for `COCCCNC(=O)C1CCC(CNS(=O)(=O)c2ccc(OC)cc2)CC1` (stereo not given): -0.0375% (inactive); for `COc1ccc2c3c(n(C)c2c1)[C@@H](CO)N(Cc1ccccc1OC)CC31CN(CC2CCOCC2)C1`: -0.609% (inactive); for `CC1=C(C(=O)N2CCOCC2)CC(CC(=O)NCc2ccco2)C(=O)N1Cc1ccc(F)cc1` (stereo not given): 8.96% (inactive).

Consider `CCOC(=O)[C@H]1Nc2ccc(Cl)cc2[C@@H]2[C@H]1C1CC(c3ccccc31)N2C(=O)OCc1ccccc1` (stereo not given in full), for which the activation is -3.61% (inactive).

Consider `CO[C@H]1CN(C)C(=O)c2cc(NC(=O)C3CCOCC3)ccc2OC[C@@H](C)N(Cc2cccnc2)C[C@@H]1C`, for which the activation is -0.0535% (inactive). For `COc1ccc(N2CCN(C(=O)c3ccccc3NC(=O)C3=C(C)OCCS3)CC2)cc1`, the activation was 54.3% (active).

In the case of `COc1ccc(C2=NN(C(C)=O)C(c3ccccc3)C2)cc1` (stereo not given), the activation was 0.176% (inactive). As for `COc1ccc(C2c3[nH]c4ccccc4c3C[C@H]3C(=O)N(CC(C)C)CC(=O)N23)c(OC)c1` (stereo not given in full), the figure is 61.1% (active); as for `COc1ccc(S(=O)(=O)N2C[C@H](O)COC[C@@H]3O[C@H](CC(=O)NCCN4CCCCC4)CC[C@H]32)cc1`, 0.128% (inactive). With `COC(=O)N1Cc2ccnnc2CC1c1ccccc1Br` (stereo not given), the activation was -0.184% (inactive). As to `COc1cccc(-c2cc3nc(NCCOc4ccccc4Cl)n(C)c(=O)c3s2)c1`, the activation is -0.11% (inactive).

In the case of `COc1ccc(CN(C)C[C@H]2Oc3ccc(NC(=O)Cn4cnnn4)cc3CC(=O)N([C@@H](C)CO)C[C@@H]2C)cc1`, the activation was 52.1% (active). In the case of `C[C@@H]1CN([C@@H](C)CO)C(=O)c2cc(-c3ccccc3F)cnc2O[C@@H]1CN(C)Cc1cccc(F)c1`, the activation was -0.0955% (inactive). The same measure for `CCN1C(=O)N[C@@H]2C[C@H](C(=O)N3CCCC3)[C@H](C)[C@H](c3ccccc3)C[C@@H]21`: -0.199% (inactive). `C[C@H](CO)N1C[C@H](C)[C@@H](CN(C)Cc2ccc(C(F)(F)F)cc2)Oc2ccc(NC(=O)CCC(F)(F)F)cc2C1=O`: the activation is 63.1% (active). The same measure for `COC(=O)C[C@@H]1CC[C@@H]2[C@H](COc3ccc(NC(=O)Nc4cccc(F)c4)cc3C(=O)N2C)O1`: 59.2% (active). The same measure for `CCOC(=O)C1C(C)C(C(C)(C)C)N(S(=O)(=O)c2ccc(C)cc2)C1c1ccccc1` (stereo not given): -0.306% (inactive); for `C[C@H](CO)N1C[C@H](C)[C@@H](CN(C)S(=O)(=O)c2ccc(F)cc2)Oc2c(NC(=O)Nc3ccccc3)cccc2C1=O`: 0.238% (inactive) and 0.231% (inactive). As for `CCc1nc2c(OCCOc3ccccc3)cccn2c1N(C)C(=O)c1ccc(OC)cc1`, the figure is -0.197% (inactive); as for `O=S1(=O)CCN(C2CCCCCCCCCCC2)CC1`, -0.851% (inactive).
